Test [1] concerns the target T1, GFP-Sc-Dyn (Saccharomyces cerevisiae, UniProt P36022). Put plainly: Microscale thermophoresis. The class given is binding, S. cerevisiae.
Test [2] deals with GFP-Sc-Dyn V2391S/M2732S (AAA3_V-S/AAA4_M-S) (Saccharomyces cerevisiae, UniProt P36022, M2732S/V2391S). Description: Microscale thermophoresis. The class given is binding. To be noted: read-out: EC50, AMPPNP binding to AAA3_V-S/AAA4_M-S (MST); mean ± 95% CI, n=3.
The target of test [3] is T2, Hs-dynein 1 (Homo sapiens, UniProt Q14204). The conditions noted are these: ref Steinman et al., 2017; cited from earlier work.
In test [4] the target is T2, Hs-dynein 1. To be noted: read-out: IC50, inhibition of Hs-dynein 1; ref Steinman et al., 2017; cited from earlier work.
Test [5] has as its target T2, Hs-dynein 1. Put plainly: Radioactive ATPase assay, basal ATPase activity of Hs-dynein 1. It counts as biochemical. The conditions noted are these: for Inhibition of Hs-dynein 1 basal ATPase activity (in words): compounds tested at 20 μM, 1 mM MgATP, no microtubules, n=2. Summed up:
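Hs-dynein 1 motor construct (N-terminal His6, aa 1320–4646) at 30 nM, without microtubules. Radioactive ATPase reaction ran for 45 min with test compound. Percent inhibition was obtained by normalising the ATPase rate with compound to DMSO control.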

For test [6], the target named is T3, Sc-Dyn-lyso (Saccharomyces cerevisiae, UniProt P36022).
T3 sequence (P36022 1758-2992 limits assumed): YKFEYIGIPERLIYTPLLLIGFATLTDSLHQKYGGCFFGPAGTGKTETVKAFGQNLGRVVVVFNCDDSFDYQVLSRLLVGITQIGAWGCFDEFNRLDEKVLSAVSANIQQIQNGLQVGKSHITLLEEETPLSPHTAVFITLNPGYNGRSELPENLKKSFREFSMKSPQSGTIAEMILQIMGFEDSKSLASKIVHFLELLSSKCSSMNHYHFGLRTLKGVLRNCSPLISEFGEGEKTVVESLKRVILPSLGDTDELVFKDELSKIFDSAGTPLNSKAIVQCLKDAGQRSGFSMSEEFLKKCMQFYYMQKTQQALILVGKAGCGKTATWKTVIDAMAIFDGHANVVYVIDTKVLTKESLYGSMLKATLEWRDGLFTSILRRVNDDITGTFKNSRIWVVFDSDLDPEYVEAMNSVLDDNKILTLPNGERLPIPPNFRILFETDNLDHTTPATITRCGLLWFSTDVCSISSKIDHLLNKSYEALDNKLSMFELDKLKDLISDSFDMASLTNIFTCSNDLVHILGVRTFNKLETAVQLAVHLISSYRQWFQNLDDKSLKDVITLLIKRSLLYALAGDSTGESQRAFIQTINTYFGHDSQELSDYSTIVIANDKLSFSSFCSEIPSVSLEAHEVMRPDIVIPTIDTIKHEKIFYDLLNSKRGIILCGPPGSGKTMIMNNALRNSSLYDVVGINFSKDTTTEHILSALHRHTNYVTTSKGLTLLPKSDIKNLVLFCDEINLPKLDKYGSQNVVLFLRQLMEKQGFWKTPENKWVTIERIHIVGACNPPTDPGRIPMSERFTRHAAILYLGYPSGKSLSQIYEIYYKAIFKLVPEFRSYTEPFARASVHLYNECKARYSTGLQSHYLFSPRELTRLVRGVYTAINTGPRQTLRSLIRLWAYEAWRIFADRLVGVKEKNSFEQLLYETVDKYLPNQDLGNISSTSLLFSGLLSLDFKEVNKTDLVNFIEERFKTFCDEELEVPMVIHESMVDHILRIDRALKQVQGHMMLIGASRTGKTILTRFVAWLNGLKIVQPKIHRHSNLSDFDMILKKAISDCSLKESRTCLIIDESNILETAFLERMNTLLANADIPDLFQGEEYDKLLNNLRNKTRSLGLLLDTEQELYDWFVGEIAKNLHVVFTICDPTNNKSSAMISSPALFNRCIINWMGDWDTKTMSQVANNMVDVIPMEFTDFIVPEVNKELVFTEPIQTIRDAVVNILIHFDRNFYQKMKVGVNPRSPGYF
T3 sequence (P36022 3301-4092 limits assumed): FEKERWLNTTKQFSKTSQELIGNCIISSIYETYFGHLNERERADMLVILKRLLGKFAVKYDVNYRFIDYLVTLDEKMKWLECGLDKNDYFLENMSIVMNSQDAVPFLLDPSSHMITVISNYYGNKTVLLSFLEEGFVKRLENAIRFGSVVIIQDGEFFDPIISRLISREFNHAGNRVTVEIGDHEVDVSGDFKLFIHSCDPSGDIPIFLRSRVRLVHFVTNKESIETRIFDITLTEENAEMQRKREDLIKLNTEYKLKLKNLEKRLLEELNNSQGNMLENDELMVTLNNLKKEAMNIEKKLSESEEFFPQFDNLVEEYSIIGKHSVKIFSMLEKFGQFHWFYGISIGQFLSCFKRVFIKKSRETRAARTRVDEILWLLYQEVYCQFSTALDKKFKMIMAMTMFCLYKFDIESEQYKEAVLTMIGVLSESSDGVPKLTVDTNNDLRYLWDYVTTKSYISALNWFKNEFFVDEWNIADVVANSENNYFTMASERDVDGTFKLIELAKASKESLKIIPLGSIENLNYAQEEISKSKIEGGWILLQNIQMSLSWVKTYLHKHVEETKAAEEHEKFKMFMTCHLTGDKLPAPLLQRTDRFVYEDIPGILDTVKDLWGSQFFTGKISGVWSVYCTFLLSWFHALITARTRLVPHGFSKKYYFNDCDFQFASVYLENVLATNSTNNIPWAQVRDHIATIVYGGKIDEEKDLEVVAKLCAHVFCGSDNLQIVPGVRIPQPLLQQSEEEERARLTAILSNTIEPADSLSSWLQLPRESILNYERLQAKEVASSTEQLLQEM
Description: Microscale thermophoresis. The class given is binding, S. cerevisiae. The conditions noted are these: n=2, negative control. In general terms: Microscale thermophoresis detects binding through changes in fluorescence in a small temperature gradient.

The target in test [7] is T1, GFP-Sc-Dyn. Description: Microtubule gliding assay. The conditions noted are these: 25 μM compound. It counts as biochemical, S. cerevisiae.
For test [8], the target named is Sc-DynGST (Saccharomyces cerevisiae, UniProt P36022). Put plainly: Single-molecule motility assay. It counts as biochemical, S. cerevisiae. The conditions noted are these: single-molecule.
Sequence of Sc-DynGST (P36022 1219-4092 limits assumed): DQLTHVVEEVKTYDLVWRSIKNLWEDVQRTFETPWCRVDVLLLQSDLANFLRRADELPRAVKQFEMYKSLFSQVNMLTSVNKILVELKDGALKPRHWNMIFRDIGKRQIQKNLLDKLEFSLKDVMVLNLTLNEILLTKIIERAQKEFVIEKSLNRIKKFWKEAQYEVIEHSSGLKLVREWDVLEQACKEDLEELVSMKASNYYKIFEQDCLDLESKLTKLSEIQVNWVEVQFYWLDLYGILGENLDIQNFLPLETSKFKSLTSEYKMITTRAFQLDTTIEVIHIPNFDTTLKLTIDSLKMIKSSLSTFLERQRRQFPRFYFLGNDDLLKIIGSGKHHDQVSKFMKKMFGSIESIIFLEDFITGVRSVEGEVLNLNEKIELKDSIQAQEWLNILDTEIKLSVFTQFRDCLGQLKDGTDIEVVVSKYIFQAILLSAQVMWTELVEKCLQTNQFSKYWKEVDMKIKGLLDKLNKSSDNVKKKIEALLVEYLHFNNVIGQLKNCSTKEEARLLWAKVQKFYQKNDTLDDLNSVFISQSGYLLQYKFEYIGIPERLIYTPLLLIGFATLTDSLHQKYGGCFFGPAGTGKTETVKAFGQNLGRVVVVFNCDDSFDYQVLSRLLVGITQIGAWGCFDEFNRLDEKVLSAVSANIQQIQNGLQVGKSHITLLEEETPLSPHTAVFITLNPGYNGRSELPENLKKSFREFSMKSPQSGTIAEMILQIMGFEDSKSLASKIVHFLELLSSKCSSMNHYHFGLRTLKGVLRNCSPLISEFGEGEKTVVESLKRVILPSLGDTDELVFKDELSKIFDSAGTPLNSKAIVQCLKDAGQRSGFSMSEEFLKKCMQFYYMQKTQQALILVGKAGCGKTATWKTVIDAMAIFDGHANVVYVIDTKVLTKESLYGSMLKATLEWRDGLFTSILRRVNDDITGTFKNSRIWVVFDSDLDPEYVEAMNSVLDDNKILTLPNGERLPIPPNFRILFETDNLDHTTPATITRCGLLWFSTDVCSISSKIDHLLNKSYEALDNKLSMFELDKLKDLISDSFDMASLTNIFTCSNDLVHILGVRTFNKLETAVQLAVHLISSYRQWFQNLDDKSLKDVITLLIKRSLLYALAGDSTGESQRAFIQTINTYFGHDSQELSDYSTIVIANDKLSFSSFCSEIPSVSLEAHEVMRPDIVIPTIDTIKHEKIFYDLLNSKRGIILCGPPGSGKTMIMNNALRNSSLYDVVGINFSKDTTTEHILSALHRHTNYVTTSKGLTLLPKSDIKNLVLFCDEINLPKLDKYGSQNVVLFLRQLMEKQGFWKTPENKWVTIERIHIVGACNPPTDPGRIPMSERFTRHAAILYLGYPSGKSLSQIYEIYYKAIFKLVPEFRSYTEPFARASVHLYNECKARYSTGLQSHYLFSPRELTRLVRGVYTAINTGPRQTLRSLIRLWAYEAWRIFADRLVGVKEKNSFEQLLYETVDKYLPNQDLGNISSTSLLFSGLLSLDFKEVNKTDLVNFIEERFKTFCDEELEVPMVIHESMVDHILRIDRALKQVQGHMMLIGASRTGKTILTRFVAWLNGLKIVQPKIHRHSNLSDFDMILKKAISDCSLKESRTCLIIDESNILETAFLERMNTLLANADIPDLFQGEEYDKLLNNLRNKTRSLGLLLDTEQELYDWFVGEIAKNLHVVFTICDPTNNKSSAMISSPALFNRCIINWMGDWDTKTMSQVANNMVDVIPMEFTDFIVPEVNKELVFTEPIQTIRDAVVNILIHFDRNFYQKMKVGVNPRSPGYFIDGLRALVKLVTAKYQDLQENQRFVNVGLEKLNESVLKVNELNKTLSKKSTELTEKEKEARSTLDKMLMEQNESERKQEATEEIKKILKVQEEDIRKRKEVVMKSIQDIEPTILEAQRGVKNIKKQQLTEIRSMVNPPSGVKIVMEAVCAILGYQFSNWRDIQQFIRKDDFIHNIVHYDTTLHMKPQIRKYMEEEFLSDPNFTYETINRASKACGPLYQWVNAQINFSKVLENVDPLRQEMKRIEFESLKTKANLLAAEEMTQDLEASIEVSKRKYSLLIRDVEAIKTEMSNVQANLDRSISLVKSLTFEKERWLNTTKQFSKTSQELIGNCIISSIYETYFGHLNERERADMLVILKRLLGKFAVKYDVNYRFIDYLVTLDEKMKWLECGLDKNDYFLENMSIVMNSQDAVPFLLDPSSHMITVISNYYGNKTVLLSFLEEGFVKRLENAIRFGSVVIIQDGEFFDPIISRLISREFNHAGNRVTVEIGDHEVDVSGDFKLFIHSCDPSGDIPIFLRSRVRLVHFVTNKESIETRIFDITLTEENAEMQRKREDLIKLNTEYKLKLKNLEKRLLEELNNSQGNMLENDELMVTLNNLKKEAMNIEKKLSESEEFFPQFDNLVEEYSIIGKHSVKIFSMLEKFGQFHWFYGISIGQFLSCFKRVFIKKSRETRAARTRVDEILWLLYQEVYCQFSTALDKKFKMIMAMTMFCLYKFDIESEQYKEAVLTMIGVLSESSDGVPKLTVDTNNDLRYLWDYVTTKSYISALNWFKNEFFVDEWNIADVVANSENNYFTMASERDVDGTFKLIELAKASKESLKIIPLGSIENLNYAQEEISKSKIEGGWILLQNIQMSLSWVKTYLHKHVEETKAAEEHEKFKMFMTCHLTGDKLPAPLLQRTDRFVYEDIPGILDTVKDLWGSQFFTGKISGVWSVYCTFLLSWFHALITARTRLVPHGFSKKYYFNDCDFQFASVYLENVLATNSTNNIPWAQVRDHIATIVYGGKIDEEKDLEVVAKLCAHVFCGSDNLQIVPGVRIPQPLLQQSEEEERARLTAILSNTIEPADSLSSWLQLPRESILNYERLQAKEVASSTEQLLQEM
Test [9] has as its target T2, Hs-dynein 1. Description: Radioactive ATPase assay, microtubule-stimulated ATPase activity of Hs-dynein 1. The class given is biochemical. Summed up: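 Radioactive ATPase assay with Hs-dynein 1 (His6, aa 1320–4646; 30 nM) in the presence of microtubules. Reaction time was 45 min, and rates with test compound were normalised to DMSO control.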
In test [10] the target is Dm-spastin (Drosophila melanogaster, UniProt Q8I0P1, DEL311-372). Description: NADH-coupled steady-state ATPase assay, Dm-spastin. It counts as biochemical, D. melanogaster. To be noted: 20 μM, 1 mM MgATP.
The target in test [11] is Mm-VCP/p97 (Mus musculus, UniProt Q01853). Description: NADH-coupled steady-state ATPase assay, Mm-VCP/p97. The conditions noted are these: 20 μM, 1 mM MgATP. It counts as biochemical, M. musculus.
Sequence of Mm-VCP/p97 (Q01853 whole entry): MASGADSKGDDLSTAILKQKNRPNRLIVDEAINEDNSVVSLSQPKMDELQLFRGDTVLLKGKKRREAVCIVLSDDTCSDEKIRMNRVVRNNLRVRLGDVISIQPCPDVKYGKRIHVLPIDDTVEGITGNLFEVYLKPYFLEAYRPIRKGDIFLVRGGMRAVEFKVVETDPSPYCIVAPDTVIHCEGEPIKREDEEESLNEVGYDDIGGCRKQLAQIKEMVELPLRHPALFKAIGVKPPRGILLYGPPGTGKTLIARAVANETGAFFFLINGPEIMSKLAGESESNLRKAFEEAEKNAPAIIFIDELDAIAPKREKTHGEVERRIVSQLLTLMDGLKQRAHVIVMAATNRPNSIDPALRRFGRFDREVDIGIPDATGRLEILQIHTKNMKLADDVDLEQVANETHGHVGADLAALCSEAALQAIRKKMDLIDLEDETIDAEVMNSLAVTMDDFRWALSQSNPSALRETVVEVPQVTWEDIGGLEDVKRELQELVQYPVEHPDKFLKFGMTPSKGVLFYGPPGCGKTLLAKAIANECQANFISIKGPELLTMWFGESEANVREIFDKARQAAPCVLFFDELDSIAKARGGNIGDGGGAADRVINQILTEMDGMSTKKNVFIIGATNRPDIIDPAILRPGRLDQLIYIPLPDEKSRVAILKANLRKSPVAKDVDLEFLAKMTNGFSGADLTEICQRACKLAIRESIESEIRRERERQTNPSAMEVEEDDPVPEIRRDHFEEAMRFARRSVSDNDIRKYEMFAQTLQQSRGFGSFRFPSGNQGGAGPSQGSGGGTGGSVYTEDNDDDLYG
For test [12], the target named is Xl-katanin (Xenopus laevis, UniProt Q9PUL2). Put plainly: NADH-coupled steady-state ATPase assay, Xl-katanin. It counts as biochemical, X. laevis. To be noted: 20 μM, 1 mM MgATP. Summed up: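 Recombinant Xl-katanin (50 nM; E. coli, MBP-trap, MonoQ and gel filtration) in 25 mM K-HEPES pH 7.5, 70 mM KCl, 20 mM (NH4)2SO4, 5 mM MgCl2, 2.5 mM DTT, 0.01% Triton X-100 plus NADH-coupled regeneration mix. After 10 min RT preincubation with test compound, MgATP started the reaction. The fluorescence decrease rate (340/440 nm) was converted to ATPase rate using an ADP standard curve.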
Sequence of Xl-katanin (Q9PUL2 whole entry): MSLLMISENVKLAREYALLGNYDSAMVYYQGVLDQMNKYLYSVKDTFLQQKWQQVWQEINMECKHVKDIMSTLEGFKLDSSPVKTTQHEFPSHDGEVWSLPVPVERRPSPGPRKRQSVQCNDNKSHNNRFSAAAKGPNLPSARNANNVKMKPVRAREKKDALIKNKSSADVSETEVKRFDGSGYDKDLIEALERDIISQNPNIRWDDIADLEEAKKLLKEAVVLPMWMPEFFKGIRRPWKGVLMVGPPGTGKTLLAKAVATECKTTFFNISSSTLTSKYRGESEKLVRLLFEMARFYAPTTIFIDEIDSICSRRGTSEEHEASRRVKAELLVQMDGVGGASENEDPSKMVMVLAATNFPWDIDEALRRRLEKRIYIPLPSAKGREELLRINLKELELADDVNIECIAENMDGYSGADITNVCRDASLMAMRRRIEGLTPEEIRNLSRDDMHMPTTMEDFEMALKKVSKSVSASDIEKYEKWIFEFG

The target in test [13] is T4, Hs-FIGL1 (Homo sapiens, UniProt Q6PIW4).
T4 sequence (Q6PIW4 288-674): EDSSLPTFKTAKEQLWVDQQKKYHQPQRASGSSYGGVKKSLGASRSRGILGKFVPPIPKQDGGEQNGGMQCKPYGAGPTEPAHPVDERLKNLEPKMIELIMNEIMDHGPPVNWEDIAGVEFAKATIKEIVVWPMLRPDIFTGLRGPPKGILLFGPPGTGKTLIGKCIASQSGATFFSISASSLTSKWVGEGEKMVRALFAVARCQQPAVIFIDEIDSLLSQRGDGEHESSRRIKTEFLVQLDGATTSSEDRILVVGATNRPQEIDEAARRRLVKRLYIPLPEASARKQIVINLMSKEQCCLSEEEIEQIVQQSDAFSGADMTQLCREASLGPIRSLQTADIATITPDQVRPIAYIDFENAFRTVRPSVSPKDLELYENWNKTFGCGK
Put plainly: NADH-coupled steady-state ATPase assay, Hs-FIGL1. It counts as biochemical, H. sapiens. To be noted: read-out: Inhibition of ATPase activity, Hs-FIGL1. Summed up:
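Recombinant Hs-FIGL1 (50 nM; E. coli-expressed) in 25 mM Na-MES pH 6.5, 70 mM KOAc, 20 mM (NH4)2SO4, 5 mM Mg(OAc)2, 1 mM TCEP, 0.01% Triton X-100, with NADH/PEP/pyruvate kinase/lactate dehydrogenase coupling system. Protein preincubated 10 min at RT with test compound, then MgATP added. NADH fluorescence (ex 340, em 440 nm) slope converted to ATPase rate with an ADP standard curve.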

Test [14] has as its target T1, GFP-Sc-Dyn. Put plainly: NADH-coupled steady-state ATPase assay, GFP-Sc-Dyn basal ATPase. It counts as biochemical, S. cerevisiae.
For test [15], the target named is Sc-Dyn-lyso (Saccharomyces cerevisiae, UniProt P36022). Description: NADH-coupled steady-state ATPase assay, Sc-Dyn-lyso. It counts as biochemical, S. cerevisiae. The method, boiled down: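 Ten-dose DMSO serial dilution of test compound (stock top 4 mM) was preincubated 10 min at RT. MgATP (10 mM stock) started the reaction, and NADH fluorescence slopes were converted via an ADP standard curve.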

Molecules are shown by their SMILES. Where two headings read alike, the source gives them in different places.

T1 sequence (P36022 1219-4092): as the sequence (P36022 1219-4092 limits assumed) above
Sequence of GFP-Sc-Dyn V2391S/M2732S (AAA3_V-S/AAA4_M-S) (P36022 1219-4092 V2391S/M2732S): as the sequence (P36022 1219-4092 limits assumed) above, with V1173S, M1514S counted along it

With `Nc1ncnc2c1ncn2[C@@H]1O[C@H](COP(=O)(O)OP(=O)(O)NP(=O)(O)O)[C@@H](O)[C@H]1O` [AMPPNP, adenylyl imidodiphosphate, reference compound], the EC50 turned out to be 25 ± 20 µM in test [1] (read-out: EC50, AMPPNP binding to GFP-Sc-Dyn (MST), mean ± 95% CI, n=3, 60% MST power) and 180 ± 78 µM in test [2].

In the case of `N#CC(=C(O)c1ccc(Cl)cc1Cl)c1nc2cc(Cl)ccc2c(=O)[nH]1` [compound 1, ciliobrevin D], the “Inhibition of dynein's basal ATPase activity (in words)” value in test [3] was “does not”.

One may read the IC50 as the midpoint of a concentration-inhibition curve. For the compound `N#Cc1c(C2(c3ccc(Cl)cc3)CC2)nn2c1[nH]c(=O)c1cc(I)ccc12` [compound 2, dynapyrazole-A], the IC50 in test [4] is about 10 µM.

Turning to `COc1c[nH]c2c(C#N)c(C3(c4ccc(Cl)cc4)CC3)nn2c1=O` [compound 6, 2-[1-(4-chlorophenyl)cyclopropyl]-6-methoxy-7-oxo-4H-pyrazolo[1,5-a]pyrimidine-3-carbonitrile], in test [5], the “Inhibition of Hs-dynein 1 basal ATPase activity (in words)” value is listed as “does not inhibit”. Besides, in test [6], the “Binding to Sc-Dyn-lyso (MST, in words)” value is given as “did not bind”. Also, in test [1] (control compound), the “Binding to GFP-Sc-Dyn (MST, in words)” value is on record as “could not detect binding”. In addition, the “Effect on microtubule gliding (in words)” value in test [7] is listed as “comparable to DMSO”. Further, the “Microtubule gliding velocity, 30 minutes after treatment” value in test [7] (1% DMSO, 1 mM Mg-ATP, mean ± SD) is 66 ± 21. In test [8], the “Effect on landing rate (in words)” value is listed as “not sensitive”. For the same compound, in [8] (0-50 μM compound), the “Effect on dynein processivity (run length) (in words)” value is on record as “not sensitive” and the “Effect on dynein velocity (in words)” value is listed as “not sensitive”.

As to `N#Cc1c(C2(c3ccc(Cl)cc3)CC2)nn2c(=O)c(Oc3ccccc3Cl)c[nH]c12` [compound 13, 6-(2-chlorophenoxy)-2-[1-(4-chlorophenyl)cyclopropyl]-7-oxo-4H-pyrazolo[1,5-a]pyrimidine-3-carbonitrile], the “Inhibition of Hs-dynein 1 basal ATPase activity (in words)” value in test [5] is “less active”.

Turning to `COc1cccc(Oc2c[nH]c3c(C#N)c(C4(c5ccc(Cl)cc5)CC4)nn3c2=O)c1` [compound 16, 2-[1-(4-chlorophenyl)cyclopropyl]-6-(3-methoxyphenoxy)-7-oxo-4H-pyrazolo[1,5-a]pyrimidine-3-carbonitrile], the “Inhibition of Hs-dynein 1 basal ATPase activity (in words)” value in [5] is “less active”.

On to `N#Cc1c(C2(c3ccc(Cl)cc3)CC2)nn2c(=O)c(Oc3ccc(Cl)cc3)c[nH]c12` [compound 17, 6-(4-chlorophenoxy)-2-(1-(4-chlorophenyl)cyclopropyl)-7-oxo-4,7-dihydropyrazolo[1,5-a]pyrimidine-3-carbonitrile], for which the “Inhibition of Hs-dynein 1 basal ATPase activity (in words)” value in test [5] is recorded as “less active”.

The term inhibition denotes the share of the control response that was lost under treatment. In the case of `N#Cc1c(C2(c3ccc(Cl)cc3)CC2)nn2c(=O)c(Oc3cccc(Cl)c3)c[nH]c12` [compound 19, 6-(3-chlorophenoxy)-2-[1-(4-chlorophenyl)cyclopropyl]-7-oxo-4H-pyrazolo[1,5-a]pyrimidine-3-carbonitrile], the IC50 is 17 ± 2.3 µM in test [5], about 30 µM in test [9], 10 ± 1.2 µM in [14] and 14 ± 4.9 µM in [15]. Also, the “Inhibition of Hs-dynein 1 basal ATPase activity (in words)” value in [5] is reported as “most active”. For the same compound, the “Reduction of ATPase activity, Dm-spastin” value in test [10] is under 25%. The “Reduction of ATPase activity, Mm-VCP” value in test [11] is on record as under 25%. Also, the “Reduction of ATPase activity, Xl-katanin” value in [12] is reported as under 25%. Further, in [13], the inhibition at 20 µM was about 85%.
